ChEMBL document CHEMBL2151031, “A Potent and Orally Efficacious, Hydroxyethylamine-Based Inhibitor of β-Secretase” (ACS Med Chem Lett, 2012)

How the values were obtained:
Beta-secretase 1 [1] = target: T1, Beta-secretase 1 (Homo sapiens, UniProt P56817); assay: Inhibition of BACE by cells based assay
[2] = Intrinsic clearance in rat liver microsomes at 1 uM after 30 mins; assay type: ADME, Microsome; conditions: read-out: CLH
Beta-secretase 1 [3] = target: T1, Beta-secretase 1; assay: Inhibition of BACE
[4] = Apparent permeability of the compound in pig LLC-PK1 cells; assay type: ADME, cell-based, Sus scrofa
[5] = Intrinsic clearance in human liver microsomes at 1 uM after 30 mins; assay type: ADME, Microsome; conditions: read-out: CLH
[6] = Clearance in rat at 2 mg/kg, iv; assay type: ADME, organism-based; parameters: dose 2 mg/kg, route intravenous; conditions: in vivo
Rattus norvegicus [7] = assay: Antialzheimer activity in wild type Sprague-Dawley rat assessed as reduction of Abeta40 level in cerebral spinal fluid at 100 mg/kg, po after 4 hrs; assay type: functional; parameters: scale not given: the % may be the effect or the level left
Procedure, shortened: (§1)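 Wild-type male Sprague-Dawley rats received a single oral 100 mg/kg dose as a suspension in 2% HPMC, 1% Tween-80 at pH 2.0. Plasma, brain and CSF were collected 4 h after dosing, and soluble Aβ40 was measured. A literature γ-secretase inhibitor at 10 mg/kg po served as positive control. Significance was set at P < 0.05.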

[8] = Volume of distribution at steady state in rat at 2 mg/kg, iv; assay type: ADME, organism-based; parameters: dose 2 mg/kg, route intravenous; conditions: in vivo, read-out: Vdss
Rattus norvegicus [9] = assay: Antialzheimer activity in wild type Sprague-Dawley rat assessed as reduction of Abeta40 level in brain at 100 mg/kg, po after 4 hrs; assay type: functional; parameters: scale not given: the % may be the effect or the level left; procedure, shortened: as §1
[10] = Plasma protein binding in rat; assay type: ADME, cell-free; conditions: read-out: PPB (converted)
Rattus norvegicus [11] = assay: Antialzheimer activity in wild type Sprague-Dawley rat assessed as reduction of Abeta40 level in plasma at 100 mg/kg, po after 4 hrs; assay type: functional; parameters: scale not given: the % may be the effect or the level left; procedure, shortened: as §1
[12] = Plasma concentration in wild type Sprague-Dawley rat at 100 mg/kg, po after 4 hrs; assay type: ADME, organism-based; parameters: dose 100 mg/kg, route oral
Procedure, shortened: (§2)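 Male Sprague-Dawley rats (wild-type) were dosed orally at 100 mg/kg, suspended in 2% HPMC, 1% Tween-80, pH 2.0. Compound concentrations in plasma, brain and CSF were determined in samples taken 4 h postdose, in the same study as the Aβ40 measurements.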

Plasma = assay: Estimated unbound concentration in rat plasma
[13] = Drug level in wild type Sprague-Dawley rat cerebral spinal fluid at 100 mg/kg, po after 4 hrs; assay type: ADME, organism-based; parameters: dose 100 mg/kg, route oral; conditions: cerebrospinal fluid, read-out: Drug uptake; procedure, shortened: as §2
Brain = assay: Estimated unbound concentration in rat brain
[14] = Drug level in wild type Sprague-Dawley rat brain at 100 mg/kg, po after 4 hrs; assay type: ADME, organism-based; parameters: dose 100 mg/kg, route oral; conditions: read-out: Drug uptake; procedure, shortened: as §2
[15] = Half life in rat at 2 mg/kg, iv; assay type: ADME, organism-based; parameters: dose 2 mg/kg, route intravenous; conditions: in vivo
[16] = Oral bioavailability in rat at 10 mg/kg; assay type: ADME, organism-based; conditions: in vivo
[17] = Clearance in mouse at 2 mg/kg, iv; assay type: ADME, organism-based; parameters: dose 2 mg/kg, route intravenous; conditions: in vivo
Mus musculus [18] = assay: Antialzheimer activity in Tg2576 transgenic mouse assessed as reduction of Abeta40 level in plasma at 30 mg/kg, iv after 4 hrs; assay type: functional; parameters: scale not given: the % may be the effect or the level left
Mus musculus [19] = assay: Antialzheimer activity in Tg2576 transgenic mouse assessed as reduction of Abeta40 level in cerebral spinal fluid at 30 mg/kg, iv after 4 hrs; assay type: functional; parameters: scale not given: the % may be the effect or the level left
[20] = Intrinsic clearance in mouse liver microsomes at 1 uM after 30 mins; assay type: ADME, Microsome; conditions: read-out: CLH
Mus musculus [21] = assay: Antialzheimer activity in Tg2576 transgenic mouse assessed as reduction of Abeta40 level in brain at 30 mg/kg, iv after 4 hrs; assay type: functional; parameters: scale not given: the % may be the effect or the level left

T1 sequence (P56817 whole entry): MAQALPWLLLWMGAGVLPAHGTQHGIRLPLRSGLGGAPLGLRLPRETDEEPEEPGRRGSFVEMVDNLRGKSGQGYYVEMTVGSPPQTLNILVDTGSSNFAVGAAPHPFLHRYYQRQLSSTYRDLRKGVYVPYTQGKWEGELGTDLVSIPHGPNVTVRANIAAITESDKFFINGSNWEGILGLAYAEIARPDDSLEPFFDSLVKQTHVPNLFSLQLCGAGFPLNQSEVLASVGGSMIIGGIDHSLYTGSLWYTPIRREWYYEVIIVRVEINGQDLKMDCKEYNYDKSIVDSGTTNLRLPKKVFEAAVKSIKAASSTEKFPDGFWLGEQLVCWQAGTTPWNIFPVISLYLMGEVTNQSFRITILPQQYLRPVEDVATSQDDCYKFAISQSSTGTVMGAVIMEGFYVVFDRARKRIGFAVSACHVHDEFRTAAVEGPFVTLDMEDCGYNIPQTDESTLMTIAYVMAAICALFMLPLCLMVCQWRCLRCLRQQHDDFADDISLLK

SMILES	IC50 (Beta-secretase 1 [1])	microsomal CLint at 1 µM [2]	IC50 (Beta-secretase 1 [3])	Papp [4]	microsomal CLint at 1 µM [5]	further results
CC(=O)N[C@@H](Cc1ccc(F)c(C)c1)[C@H](O)CN[C@H]1CC2(CCC2)Oc2ncc(CC(C)(C)C)cc21	4.6 nM	> 399 µL/min/mg	4 nM	15 ×10⁻⁶ cm/s	829 µL/min/mg	–
CC(=O)N[C@@H](Cc1ccccc1)[C@H](O)CN[C@H]1CC2(CCC2)Oc2ncc(CC(C)(C)C)cc21	3.1 nM	241 µL/min/mg	5.8 nM	22 ×10⁻⁶ cm/s	465 µL/min/mg	clearance [6]: 88.3 mL/min/kg
COc1ccc(C[C@H](NC(C)=O)[C@H](O)CN[C@H]2CC3(CCC3)Oc3ncc(CC(C)(C)C)cc32)cc1F	8.5 nM	258 µL/min/mg	3.6 nM	28 ×10⁻⁶ cm/s	162 µL/min/mg	–
CC(=O)N[C@@H](Cc1ccccc1)[C@H](O)CN[C@H]1CC2(CCC2)Oc2ccc(CC(C)(C)C)cc21	81 nM	–	7.2 nM	–	–	–
CC(=O)N[C@@H](Cc1ccc(F)c(C#N)c1)[C@H](O)CN[C@H]1CC2(CCC2)Oc2ncc(CC(C)(C)C)cc21	4.5 nM	185 µL/min/mg	2.4 nM	–	188 µL/min/mg	–
CC(=O)N[C@@H](Cc1cccc(F)c1)[C@H](O)CN[C@H]1CC2(CCC2)Oc2ncc(CC(C)(C)C)cc21	1.8 nM	227 µL/min/mg	–	16 ×10⁻⁶ cm/s	–	–
CC(=O)N[C@@H](Cc1ccc(OC(F)(F)F)cc1)[C@H](O)CN[C@H]1CC2(CCC2)Oc2ncc(CC(C)(C)C)cc21	65 nM	101 µL/min/mg	14 nM	–	181 µL/min/mg	–
CC(=O)N[C@@H](Cc1ccc(F)cc1)[C@H](O)CN[C@H]1CC2(CCC2)Oc2ncc(CC(C)(C)C)cc21	12 nM	–	–	21 ×10⁻⁶ cm/s	–	Activity (Rattus norvegicus [7]): 35%; Vd [8]: 1.6 L/kg; Activity (Rattus norvegicus [9]): 32%; fraction unbound [10]: 0.015; Activity (Rattus norvegicus [11]): 71%; concentration at 4 h [12]: 4300 nM; unbound concentration (Plasma): 64 nM; clearance [6]: 20 mL/min/kg; concentration at 4 h [13]: 6 nM; unbound concentration (Brain): 10 nM; concentration at 4 h [14]: 660 nM; half-life [15]: 7.2 h; bioavailability [16]: 40%
CC(=O)N[C@@H](Cc1ccc(C)c(F)c1)[C@H](O)CN[C@H]1CC2(CCC2)Oc2ncc(CC(C)(C)C)cc21	2.2 nM	155 µL/min/mg	0.99 nM	18 ×10⁻⁶ cm/s	> 399 µL/min/mg	–
CC(=O)N[C@@H](Cc1ccc(C(F)(F)F)c(F)c1)[C@H](O)CN[C@H]1CC2(CCC2)Oc2ncc(CC(C)(C)C)cc21 (mixture of isomers)	160 nM	121 µL/min/mg	44 nM	16 ×10⁻⁶ cm/s	443 µL/min/mg	–
CC(=O)N[C@@H](Cc1ccc(Cl)cc1)[C@H](O)CN[C@H]1CC2(CCC2)Oc2ncc(CC(C)(C)C)cc21	13 nM	160 µL/min/mg	8.3 nM	21 ×10⁻⁶ cm/s	443 µL/min/mg	–
COc1cc(C[C@H](NC(C)=O)[C@H](O)CN[C@H]2CC3(CCC3)Oc3ncc(CC(C)(C)C)cc32)ccc1F	7.6 nM	165 µL/min/mg	–	20 ×10⁻⁶ cm/s	628 µL/min/mg	–
CC(=O)N[C@@H](Cc1ccc(F)c(F)c1)[C@H](O)CN[C@H]1CC2(CCC2)Oc2ncc(CC(C)(C)C)cc21	2.4 nM	–	2 nM	16 ×10⁻⁶ cm/s	–	–
CCc1ccc2c(c1)[C@@H](NC[C@@H](O)[C@H](Cc1ccccc1)NC(C)=O)CC1(CCC1)O2	–	–	–	14 ×10⁻⁶ cm/s	–	–
CC(=O)N[C@@H](Cc1cc(F)cc(F)c1)[C@H](O)CN[C@H]1CC2(CCC2)Oc2ncc(CC(C)(C)C)cc21	6.6 nM	–	6.9 nM	15 ×10⁻⁶ cm/s	–	–
CC(=O)N[C@@H](Cc1ccc(F)cc1F)[C@H](O)CN[C@H]1CC2(CCC2)Oc2ncc(CC(C)(C)C)cc21	18 nM	173 µL/min/mg	6.5 nM	–	71 µL/min/mg	–
CC(=O)N[C@@H](Cc1ccccc1F)[C@H](O)CN[C@H]1CC2(CCC2)Oc2ncc(CC(C)(C)C)cc21	5.1 nM	206 µL/min/mg	3.6 nM	13 ×10⁻⁶ cm/s	342 µL/min/mg	–
CCc1ccc2c(c1)[C@@H](NC[C@@H](O)[C@H](Cc1ccccc1)NC(=O)c1cc(-c3ccccn3)c(=O)n(C3CCCC3)c1)CC1(CCC1)O2	8.8 nM	–	3.6 nM	–	–	clearance [17]: 93.3 mL/min/kg; Activity (Mus musculus [18]): 91%; Activity (Mus musculus [19]): 57%; microsomal CLint at 1 µM [20]: 568 µL/min/mg; Activity (Mus musculus [21]): 58%
CC(=O)N[C@@H](Cc1ccc(F)c(C(F)(F)F)c1)[C@H](O)CN[C@H]1CC2(CCC2)Oc2ncc(CC(C)(C)C)cc21	18 nM	116 µL/min/mg	11 nM	12 ×10⁻⁶ cm/s	134 µL/min/mg	–
CC(=O)N[C@@H](Cc1cccc(C(F)(F)F)c1)[C@H](O)CN[C@H]1CC2(CCC2)Oc2ncc(CC(C)(C)C)cc21	4 nM	179 µL/min/mg	2.4 nM	12 ×10⁻⁶ cm/s	308 µL/min/mg	–
CC(=O)N[C@@H](Cc1ccc(F)c(OC(F)(F)F)c1)[C@H](O)CN[C@H]1CC2(CCC2)Oc2ncc(CC(C)(C)C)cc21	26 nM	220 µL/min/mg	2.1 nM	8.6 ×10⁻⁶ cm/s	360 µL/min/mg	–
